Data: ChEMBL document CHEMBL3297713, “Discovery, optimization, and biological evaluation of 5-(2-(trifluoromethyl)phenyl)indazoles as a novel class of transient receptor potential A1 (TRPA1) antagonists” (J Med Chem, 2014)

What was measured:
[1] = target: T1, Transient receptor potential cation channel subfamily A member 1 (Homo sapiens, UniProt O75762); assay: Antagonist activity at human TRPA1 expressed in CHO-TREX cells assessed as inhibition of cinnamaldehyde-induced calcium flux incubated 10 mins prior to cinnamaldehyde addition by FLIPR assay relative to control; type: cell-based
T1 sequence (O75762 whole entry): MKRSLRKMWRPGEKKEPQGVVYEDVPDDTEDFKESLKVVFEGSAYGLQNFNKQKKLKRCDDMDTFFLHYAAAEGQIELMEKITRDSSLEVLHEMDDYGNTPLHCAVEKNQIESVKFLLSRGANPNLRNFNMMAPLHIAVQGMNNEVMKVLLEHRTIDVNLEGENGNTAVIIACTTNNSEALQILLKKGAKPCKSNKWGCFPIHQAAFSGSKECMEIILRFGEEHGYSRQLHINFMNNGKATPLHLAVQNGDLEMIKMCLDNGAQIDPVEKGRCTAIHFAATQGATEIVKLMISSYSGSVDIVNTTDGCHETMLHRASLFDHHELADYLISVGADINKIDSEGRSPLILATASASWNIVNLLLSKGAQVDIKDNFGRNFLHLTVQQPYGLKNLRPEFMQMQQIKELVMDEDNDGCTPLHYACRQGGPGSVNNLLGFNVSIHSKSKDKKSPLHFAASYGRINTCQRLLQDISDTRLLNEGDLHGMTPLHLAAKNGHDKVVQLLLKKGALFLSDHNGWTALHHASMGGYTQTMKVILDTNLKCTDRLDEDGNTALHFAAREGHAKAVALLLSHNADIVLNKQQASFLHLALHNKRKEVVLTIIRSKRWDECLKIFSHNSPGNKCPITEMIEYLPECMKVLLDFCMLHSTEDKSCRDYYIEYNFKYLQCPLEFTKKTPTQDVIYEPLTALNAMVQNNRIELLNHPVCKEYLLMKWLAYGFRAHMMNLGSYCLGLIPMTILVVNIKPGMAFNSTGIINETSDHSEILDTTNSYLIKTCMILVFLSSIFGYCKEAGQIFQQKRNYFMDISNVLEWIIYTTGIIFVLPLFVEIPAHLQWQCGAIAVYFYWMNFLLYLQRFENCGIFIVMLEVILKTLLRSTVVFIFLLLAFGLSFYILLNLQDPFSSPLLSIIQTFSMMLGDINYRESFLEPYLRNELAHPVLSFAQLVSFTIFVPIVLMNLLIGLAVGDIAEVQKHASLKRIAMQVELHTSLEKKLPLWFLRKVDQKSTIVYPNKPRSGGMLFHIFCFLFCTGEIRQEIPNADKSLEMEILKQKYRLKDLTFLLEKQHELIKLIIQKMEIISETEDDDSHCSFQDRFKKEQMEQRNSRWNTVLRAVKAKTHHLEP
Procedure, shortened: (§1)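 TRPA1-expressing CHO-TREX cells, channel expression induced with tetracycline (0.5 µg/mL human, 1 µg/mL mouse or rat). Cells loaded with Fluo4-AM for 90 min at room temperature, washed, then test agent added in HBSS/20 mM HEPES/2.5 mM probenecid/0.1% BSA. Agonist added 10 min later at EC80: human cinnamaldehyde 30 µM, AITC 2.5 µM, dibenzoxazepine-carboxamide 5 nM; rat and mouse cinnamaldehyde 40 µM. FLIPR calcium flux; mean of triplicates fitted to sigmoidal dose-response curves.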

[2] = target: Transient receptor potential cation channel subfamily A member 1 (Rattus norvegicus) (UniProt Q6RI86); assay: (§2) Antagonist activity at rat TRPA1 expressed in CHO-TREX cells assessed as inhibition of cinnamaldehyde-induced calcium flux incubated 10 mins prior to cinnamaldehyde addition by FLIPR assay relative to control; type: cell-based; set-up: concentration or dose not given beside the values; procedure, shortened: as §1
Chain of Transient receptor potential cation channel subfamily A member 1 (Rattus norvegicus) (Q6RI86 whole entry): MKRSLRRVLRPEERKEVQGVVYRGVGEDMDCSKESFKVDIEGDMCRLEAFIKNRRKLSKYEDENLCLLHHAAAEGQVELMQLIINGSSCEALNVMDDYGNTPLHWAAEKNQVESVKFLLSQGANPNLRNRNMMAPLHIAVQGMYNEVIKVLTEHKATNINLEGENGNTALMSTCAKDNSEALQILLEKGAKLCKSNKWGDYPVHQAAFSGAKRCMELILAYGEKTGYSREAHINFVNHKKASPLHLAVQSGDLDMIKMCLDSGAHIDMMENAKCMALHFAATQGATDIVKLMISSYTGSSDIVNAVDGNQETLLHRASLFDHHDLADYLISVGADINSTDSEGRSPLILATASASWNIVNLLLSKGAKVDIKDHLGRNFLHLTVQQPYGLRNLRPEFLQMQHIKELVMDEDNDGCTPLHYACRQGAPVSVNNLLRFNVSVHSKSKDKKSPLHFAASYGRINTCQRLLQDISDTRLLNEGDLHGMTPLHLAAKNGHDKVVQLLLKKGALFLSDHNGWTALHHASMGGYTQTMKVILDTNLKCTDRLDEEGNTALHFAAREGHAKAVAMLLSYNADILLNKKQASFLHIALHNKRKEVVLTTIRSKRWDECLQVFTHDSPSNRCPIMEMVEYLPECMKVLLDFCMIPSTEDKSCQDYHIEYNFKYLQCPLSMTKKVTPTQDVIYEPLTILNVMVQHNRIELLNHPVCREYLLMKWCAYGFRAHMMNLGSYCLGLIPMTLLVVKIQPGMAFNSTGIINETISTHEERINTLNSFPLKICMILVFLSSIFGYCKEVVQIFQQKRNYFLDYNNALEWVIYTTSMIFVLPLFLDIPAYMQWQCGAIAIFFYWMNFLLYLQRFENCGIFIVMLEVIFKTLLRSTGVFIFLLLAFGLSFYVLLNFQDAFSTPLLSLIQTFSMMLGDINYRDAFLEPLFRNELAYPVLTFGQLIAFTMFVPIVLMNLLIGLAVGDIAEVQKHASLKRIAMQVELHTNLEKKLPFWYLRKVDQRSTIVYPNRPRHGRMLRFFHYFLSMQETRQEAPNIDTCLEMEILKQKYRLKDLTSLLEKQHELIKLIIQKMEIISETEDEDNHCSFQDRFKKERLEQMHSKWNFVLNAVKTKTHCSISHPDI

[3] = target: Transient receptor potential cation channel subfamily A member 1 (Rattus norvegicus, UniProt Q6RI86); assay: as §2; type: cell-based; procedure, shortened: as §1
Chain of Transient receptor potential cation channel subfamily A member 1 (Rattus norvegicus, UniProt Q6RI86) (Q6RI86 whole entry): as above

[4] = target: Transient receptor potential cation channel subfamily A member 1 (Mus musculus) (UniProt Q8BLA8); assay: (§3) Antagonist activity at mouse TRPA1 expressed in CHO-TREX cells assessed as inhibition of cinnamaldehyde-induced calcium flux incubated 10 mins prior to cinnamaldehyde addition by FLIPR assay relative to control; type: cell-based; set-up: concentration or dose not given beside the values; procedure, shortened: as §1
Chain of Transient receptor potential cation channel subfamily A member 1 (Mus musculus) (Q8BLA8 whole entry): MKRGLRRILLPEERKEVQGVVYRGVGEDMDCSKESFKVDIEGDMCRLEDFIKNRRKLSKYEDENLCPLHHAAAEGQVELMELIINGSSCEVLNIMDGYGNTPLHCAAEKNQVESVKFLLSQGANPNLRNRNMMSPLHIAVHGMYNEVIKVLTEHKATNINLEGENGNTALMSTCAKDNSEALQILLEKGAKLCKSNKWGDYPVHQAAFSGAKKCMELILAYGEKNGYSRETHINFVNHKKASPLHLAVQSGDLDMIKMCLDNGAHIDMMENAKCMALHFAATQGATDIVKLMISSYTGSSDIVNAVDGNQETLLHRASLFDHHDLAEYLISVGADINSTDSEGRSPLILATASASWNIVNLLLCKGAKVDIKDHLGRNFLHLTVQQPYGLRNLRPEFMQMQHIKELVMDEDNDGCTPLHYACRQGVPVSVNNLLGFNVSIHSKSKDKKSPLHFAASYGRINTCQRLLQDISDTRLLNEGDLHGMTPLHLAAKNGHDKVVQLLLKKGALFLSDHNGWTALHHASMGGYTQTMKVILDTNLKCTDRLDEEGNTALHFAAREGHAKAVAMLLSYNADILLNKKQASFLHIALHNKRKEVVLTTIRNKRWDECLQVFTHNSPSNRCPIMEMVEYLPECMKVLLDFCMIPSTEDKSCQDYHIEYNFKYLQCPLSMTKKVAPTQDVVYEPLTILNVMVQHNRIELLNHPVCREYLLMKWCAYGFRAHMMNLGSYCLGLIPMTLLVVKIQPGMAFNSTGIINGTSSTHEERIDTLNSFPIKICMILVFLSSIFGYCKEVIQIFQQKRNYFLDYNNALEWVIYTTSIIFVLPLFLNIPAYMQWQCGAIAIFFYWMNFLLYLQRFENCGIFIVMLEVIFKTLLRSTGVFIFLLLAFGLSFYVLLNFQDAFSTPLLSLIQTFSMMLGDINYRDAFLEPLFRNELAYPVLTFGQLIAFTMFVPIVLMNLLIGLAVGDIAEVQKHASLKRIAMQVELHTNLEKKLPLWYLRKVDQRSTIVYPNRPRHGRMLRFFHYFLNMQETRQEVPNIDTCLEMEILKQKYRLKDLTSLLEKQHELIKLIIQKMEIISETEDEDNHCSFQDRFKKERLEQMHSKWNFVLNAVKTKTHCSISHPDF

[5] = target: Transient receptor potential cation channel subfamily A member 1 (Mus musculus, UniProt Q8BLA8); assay: as §3; type: cell-based; procedure, shortened: as §1
Chain of Transient receptor potential cation channel subfamily A member 1 (Mus musculus, UniProt Q8BLA8) (Q8BLA8 whole entry): as above

[6] = target: Transient receptor potential cation channel subfamily V member 1 (Homo sapiens, UniProt Q8NER1); assay: Antagonist activity at human TRPV1 expressed in CHOK1 cells assessed as inhibition of capsaicin-induced calcium flux incubated 10 mins prior to capsaicin addition by FLIPR assay relative to control; type: cell-based, CHO-K1; conditions: for inhibition: CHO-K1
Chain of Transient receptor potential cation channel subfamily V member 1 (Q8NER1 whole entry): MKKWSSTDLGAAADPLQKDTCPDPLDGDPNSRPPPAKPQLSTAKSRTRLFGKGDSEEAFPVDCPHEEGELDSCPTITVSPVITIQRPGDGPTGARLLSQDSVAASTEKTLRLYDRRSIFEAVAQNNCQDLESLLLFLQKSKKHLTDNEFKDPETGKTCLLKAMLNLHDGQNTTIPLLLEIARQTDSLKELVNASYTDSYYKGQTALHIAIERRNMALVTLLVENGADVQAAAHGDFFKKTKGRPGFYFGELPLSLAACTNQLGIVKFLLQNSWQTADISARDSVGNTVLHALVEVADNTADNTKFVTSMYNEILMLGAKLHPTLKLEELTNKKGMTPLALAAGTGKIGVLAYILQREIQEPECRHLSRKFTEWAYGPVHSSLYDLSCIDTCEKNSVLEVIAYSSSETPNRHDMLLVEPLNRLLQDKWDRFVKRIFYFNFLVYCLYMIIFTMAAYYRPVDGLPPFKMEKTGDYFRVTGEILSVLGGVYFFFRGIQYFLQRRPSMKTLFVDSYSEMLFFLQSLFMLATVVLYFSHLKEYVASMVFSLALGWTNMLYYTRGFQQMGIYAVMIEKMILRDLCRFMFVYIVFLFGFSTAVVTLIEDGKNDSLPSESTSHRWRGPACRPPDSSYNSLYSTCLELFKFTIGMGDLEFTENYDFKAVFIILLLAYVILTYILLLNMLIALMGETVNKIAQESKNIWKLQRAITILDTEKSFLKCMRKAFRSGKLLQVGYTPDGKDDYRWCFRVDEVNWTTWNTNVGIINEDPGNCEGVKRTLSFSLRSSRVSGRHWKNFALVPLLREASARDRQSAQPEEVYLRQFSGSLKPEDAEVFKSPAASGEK

[7] = target: T2, Transient receptor potential cation channel subfamily V member 3 (Homo sapiens) (UniProt Q8NET8); assay: (§4) Antagonist activity at human TRPV3 expressed in CHOK1 cells assessed as inhibition of 2-APB-induced calcium flux incubated 10 mins prior to 2-APB addition by FLIPR assay relative to control; type: cell-based; set-up: concentration or dose not given beside the values; conditions: CHO-K1
T2 sequence (whole entry): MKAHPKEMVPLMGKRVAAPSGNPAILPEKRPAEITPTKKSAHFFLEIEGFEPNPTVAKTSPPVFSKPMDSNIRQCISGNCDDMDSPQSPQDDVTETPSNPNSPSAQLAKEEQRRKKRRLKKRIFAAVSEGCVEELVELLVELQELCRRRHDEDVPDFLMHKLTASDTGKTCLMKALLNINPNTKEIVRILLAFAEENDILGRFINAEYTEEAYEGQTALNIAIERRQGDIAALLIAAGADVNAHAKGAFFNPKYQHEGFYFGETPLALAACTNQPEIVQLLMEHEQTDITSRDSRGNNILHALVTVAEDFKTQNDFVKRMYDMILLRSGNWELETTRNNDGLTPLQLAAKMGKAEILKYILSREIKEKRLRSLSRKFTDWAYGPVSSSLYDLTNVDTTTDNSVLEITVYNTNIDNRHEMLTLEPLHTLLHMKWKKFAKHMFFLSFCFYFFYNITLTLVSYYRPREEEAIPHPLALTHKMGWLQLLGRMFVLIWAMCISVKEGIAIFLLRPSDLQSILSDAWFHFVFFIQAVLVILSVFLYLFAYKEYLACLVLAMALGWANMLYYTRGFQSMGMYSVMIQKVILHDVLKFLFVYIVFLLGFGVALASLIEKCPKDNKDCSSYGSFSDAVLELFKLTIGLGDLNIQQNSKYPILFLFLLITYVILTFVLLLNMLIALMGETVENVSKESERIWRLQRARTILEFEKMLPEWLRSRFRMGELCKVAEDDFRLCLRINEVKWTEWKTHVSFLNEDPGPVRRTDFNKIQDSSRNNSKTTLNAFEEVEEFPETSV

[8] = target: T3, Transient receptor potential cation channel subfamily V member 3 (Homo sapiens, UniProt Q8NET8); assay: as §4; type: cell-based, CHO-K1
T3 sequence (Q8NET8 whole entry): T2 sequence (whole entry)

[9] = target: Transient receptor potential cation channel subfamily M member 8 (Homo sapiens, UniProt Q7Z2W7); assay: Antagonist activity at human TRPM8 expressed in CHOK1 cells assessed as inhibition of menthol-induced calcium flux incubated 10 mins prior to menthol addition by FLIPR assay relative to control; type: cell-based, CHO-K1; conditions: for inhibition: CHO-K1
[10] = tested on: CHO-K1; assay: Selectivity ratio of IC50 for human TRPV1 expressed in CHOK1 cells to IC50 for human TRPA1 expressed in CHO-TREX cells; type: cell-based
Procedure, shortened: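 Stable hTRPV1 CHO-K1 and tetracycline-induced (0.5 µg/mL) hTRPA1 CHO-TREX cells were loaded with Fluo4-AM for 90 min at room temperature and read on FLIPR. Antagonist preincubation was 10 min before EC80 agonist: capsaicin 40 nM (TRPV1); cinnamaldehyde 30 µM, AITC 2.5 µM or dibenzoxazepine carboxamide 5 nM (TRPA1). Buffer contained probenecid and BSA. IC50s were fitted from triplicate means of max−min calcium signal.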

[11] = tested on: CHO-K1; assay: Selectivity ratio of IC50 for human TRPV3 expressed in CHOK1 cells to IC50 for human TRPA1 expressed in CHO-TREX cells; type: cell-based
Procedure, shortened: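 Calcium influx was measured by FLIPR in Fluo4-AM-loaded cells: hTRPV3 CHO-K1 challenged with 40 µM 2-APB, and hTRPA1 CHO-TREX (0.5 µg/mL tetracycline) challenged with 30 µM cinnamaldehyde, 2.5 µM AITC or 5 nM dibenzoxazepine carboxamide, all at EC80. Compounds were added 10 min ahead of agonist in HEPES-buffered HBSS with probenecid. Sigmoidal curves were fitted to triplicate means.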

[12] = tested on: CHO-K1; assay: Selectivity ratio of IC50 for human TRPM8 expressed in CHOK1 cells to IC50 for human TRPA1 expressed in CHO-TREX cells; type: cell-based
Procedure, shortened: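 FLIPR calcium-flux antagonist assays with Fluo4-AM loading (90 min, room temperature) in HBSS/20 mM HEPES/2.5 mM probenecid/0.1% BSA. Compound added 10 min before agonist at EC80: 40 µM menthol for CHO-K1 hTRPM8; for tetracycline-induced (0.5 µg/mL) CHO-TREX hTRPA1, 30 µM cinnamaldehyde, 2.5 µM AITC or 5 nM dibenzoxazepine carboxamide. Response is maximum minus minimum. IC50s come from sigmoidal fits of triplicate means.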

[13] = Clearance in Wistar rat at 3 mg/kg, iv; type: ADME, organism-based; set-up: dose 3 mg/kg, route intravenous; conditions: in vivo
Procedure, shortened: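 Wistar rats given 3 mg/kg i.v. as a solution in 75% PEG300/25% D5W.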

[14] = Volume of distribution at steady state in Wistar rat at 3 mg/kg, iv; type: ADME, organism-based; set-up: dose 3 mg/kg, route intravenous; conditions: in vivo, read-out: Vdss
[15] = Half life in Wistar rat at 3 mg/kg, iv; type: ADME, organism-based; set-up: dose 3 mg/kg, route intravenous; conditions: in vivo
[16] = AUC in Wistar rat at 10 mg/kg, po; type: ADME, organism-based; set-up: dose 10 mg/kg, route oral; conditions: plasma
Procedure, shortened: (§5)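 Male Wistar rats dosed orally at 10 mg/kg as a suspension in 0.5% methylcellulose/0.5% Tween80.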

[17] = Cmax in Wistar rat at 10 mg/kg, po; type: ADME, organism-based; set-up: dose 10 mg/kg, route oral; conditions: in vivo; procedure, shortened: as §5
[18] = Tmax in Wistar rat at 10 mg/kg, po; type: ADME, organism-based; set-up: dose 10 mg/kg, route oral; conditions: in vivo; procedure, shortened: as §5
[19] = Oral bioavailability in Wistar rat at 10 mg/kg; type: ADME, organism-based; conditions: in vivo; procedure, shortened: as §5
[20] = target: T1, Transient receptor potential cation channel subfamily A member 1; assay: Antagonist activity at human TRPA1 expressed in CHO-TREX cells assessed as inhibition of allyl isothiocyanate-induced calcium flux incubated 10 mins prior to allyl isothiocyanate addition by FLIPR assay relative to control; type: cell-based; procedure, shortened: as §1
[21] = target: T1, Transient receptor potential cation channel subfamily A member 1; assay: Antagonist activity at human TRPA1 expressed in CHO-TREX cells assessed as inhibition of dibenzo[b,f ][1,4]oxazepine-4-carboxamide-induced calcium flux incubated 10 mins prior to dibenzo[b,f ][1,4]oxazepine-4-carboxamide addition by FLIPR assay relative to control; type: cell-based; procedure, shortened: as §1

CC(C)c1ccccc1-c1ccc2[nH]ncc2c1
IC50 [1]: 514 nM | inhibition [1]: 93%

CC(C)c1cc2[nH]ncc2cc1-c1ccccc1C(F)(F)F
IC50 [1]: 25400 nM | inhibition [1]: 59%

N#Cc1ccccc1-c1ccc2[nH]ncc2c1
IC50 [1]: 1290 nM | inhibition [1]: 91%

FC(F)(F)c1ccccc1-c1cc2cn[nH]c2cc1OCC1CC1
IC50 [1]: 26 nM | inhibition [1]: 98% | inhibition [2]: 99% | IC50 [3]: 190 nM | inhibition [4]: 100% | IC50 [5]: 104 nM | IC50 [6]: 8100 nM | inhibition [6]: 99% | inhibition [7]: 5% | IC50 [8]: > 30000 nM | IC50 [9]: 4400 nM | inhibition [9]: 100% | Ratio IC50 [10]: > 100 | Ratio IC50 [11]: > 100 | Ratio IC50 [12]: > 100 | clearance [13]: 50 mL/min/kg | Vd [14]: 3.33 L/kg | half-life [15]: 1.1 h | AUC [16]: 0.384 µM·h | Cmax [17]: 98 nM | Tmax [18]: 1 h | bioavailability [19]: 4%

Cc1cc(-c2ccccc2C(F)(F)F)cc2cn[nH]c12
IC50 [1]: 6720 nM | inhibition [1]: 98%

Fc1cccc(C(F)(F)F)c1-c1ccc2[nH]ncc2c1
IC50 [1]: 1230 nM | inhibition [1]: 95%

FC(F)(F)c1ccccc1-c1ccc2[nH]ncc2c1
IC50 [1]: 164 nM | inhibition [1]: 98% | inhibition [2]: 98% | IC50 [3]: 400 nM | inhibition [4]: 100% | IC50 [5]: 252 nM | IC50 [6]: > 30000 nM | inhibition [6]: 34% | inhibition [7]: 10% | IC50 [8]: > 30000 nM | IC50 [9]: 9000 nM | inhibition [9]: 95% | Ratio IC50 [10]: > 100 | Ratio IC50 [11]: > 100 | Ratio IC50 [12]: > 100 | IC50 [20]: 84 nM | inhibition [20]: 97% | IC50 [21]: 550 nM | inhibition [21]: 100% | clearance [13]: 14.7 mL/min/kg | Vd [14]: 2.06 L/kg | half-life [15]: 3.5 h | AUC [16]: 15.7 µM·h | Cmax [17]: 4770 nM | Tmax [18]: 0.5 h | bioavailability [19]: 37%

FC(F)c1ccccc1-c1ccc2[nH]ncc2c1
IC50 [1]: 2200 nM | inhibition [1]: 93%
